According to ChEMBL document CHEMBL5136962, “Synthesis and immunological evaluation of N-acyl modified Globo H derivatives as anticancer vaccine candidates” (RSC Med Chem, 2021):
Calls of active or inactive are those of the source.

Legend:
Mus musculus [1] = experiment: Induction of antigen-specific immunogenicity in pathogen free Balb/c mouse assessed as increase in IgG1 antibody titer production against native Globo H antigen at 2 ug, IM administered 4 times at biweekly interval measured 13 days post third vaccination in presence of 2 ug glycolipid adjuvant C34 by ELISA; format: functional, organism-based; details: dose 2.0 µg, time 13.0 day
In short: (§1)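 Six female Balb/c mice per group received CRM197 glycoconjugate (2 μg carbohydrate antigen) with C34 adjuvant (2 μg) intramuscularly, four times at two-week intervals. Pooled group sera were tested for IgG subclasses by ELISA on plates coated with the unmodified Globo H–BSA conjugate (G0-BSA).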

Mus musculus [2] = experiment: Induction of antigen-specific immunogenicity in pathogen free Balb/c mouse assessed as increase in IgG1 antibody titer production against native Globo H antigen at 2 ug, IM administered 4 times at biweekly interval measured 14 days post fourth vaccination in presence of 2 ug glycolipid adjuvant C34 by ELISA; format: functional, organism-based; details: dose 2.0 µg, time 14.0 day; in short: as §1
Mus musculus [3] = experiment: Induction of antigen-specific immunogenicity in pathogen free Balb/c mouse assessed as increase in IgG1 antibody titer production against modified Globo H antigen at 2 ug, IM administered 4 times at biweekly interval measured 14 days post fourth vaccination in presence of 2 ug glycolipid adjuvant C34 by ELISA; format: functional, organism-based; details: dose 2.0 µg, time 14.0 day
MCF7 = experiment: Induction of complement-dependent cytotoxicity against human MCF7 cells assessed as increase in cell lysis using mouse sera induced by compound immunization and 14 days post fourth vaccination measured after 1 hr by LDH release assay; format: functional, cell-based; details: time 14.0 day
In short: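 Complement-dependent cytotoxicity on MCF-7 cells used pooled sera collected after the 4th vaccination, diluted 1:10. Percent lysis was read by LDH release, with three wells per measurement. Values are mean ± SEM of three independent experiments, compared by one-way ANOVA.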

Globohexaosylceramide = experiment: Binding affinity to globo H antigen in human MCF7 cells using mouse sera induced by compound immunization and 14 days post fourth vaccination measured after 30 mins by FITC-conjugated antibody based flow cytometry; format: cell-based; details: time 14.0 day
In short: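 Immune sera from vaccinated mice were incubated with Globo H-positive MCF-7 human breast cancer cells. Binding of serum antibodies to the cells was measured by flow cytometry.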

Measured: Activity

C[C@@H]1O[C@@H](O[C@H]2[C@H](O[C@H]3[C@@H](O)[C@@H](CO)O[C@@H](O[C@H]4[C@@H](O)[C@@H](CO)O[C@H](O[C@@H]5[C@H](O)[C@@H](O)[C@H](O[C@H]6[C@H](O)[C@@H](O)[C@H](OCCCCCN)O[C@@H]6CO)O[C@@H]5CO)[C@@H]4O)[C@@H]3NC(=O)C(F)(F)F)O[C@H](CO)[C@H](O)[C@@H]2O)[C@@H](O)[C@H](O)[C@@H]1O
active: Mus musculus [1] | Mus musculus [2] | Mus musculus [3] | MCF7 | Globohexaosylceramide

C[C@@H]1O[C@@H](O[C@H]2[C@H](O[C@H]3[C@@H](O)[C@@H](CO)O[C@@H](O[C@H]4[C@@H](O)[C@@H](CO)O[C@H](O[C@@H]5[C@H](O)[C@@H](O)[C@H](O[C@H]6[C@H](O)[C@@H](O)[C@H](OCCCCCN)O[C@@H]6CO)O[C@@H]5CO)[C@@H]4O)[C@@H]3NC(=O)C(F)F)O[C@H](CO)[C@H](O)[C@@H]2O)[C@@H](O)[C@H](O)[C@@H]1O
active: Mus musculus [1] | Mus musculus [2] | Mus musculus [3] | MCF7 | Globohexaosylceramide

CC(=O)N[C@H]1[C@H](O[C@H]2[C@@H](O)[C@@H](CO)O[C@H](O[C@@H]3[C@H](O)[C@@H](O)[C@H](O[C@H]4[C@H](O)[C@@H](O)[C@H](OCCCCCN)O[C@@H]4CO)O[C@@H]3CO)[C@@H]2O)O[C@H](CO)[C@H](O)[C@@H]1O[C@@H]1O[C@H](CO)[C@H](O)[C@H](O)[C@H]1O[C@@H]1O[C@@H](C)[C@@H](O)[C@@H](O)[C@@H]1O
active: Mus musculus [1] | Mus musculus [2] | Mus musculus [3] | Globohexaosylceramide
